ChEMBL document CHEMBL2169772, “Discovery of (2S)-1-[4-(2-{6-amino-8-[(6-bromo-1,3-benzodioxol-5-yl)sulfanyl]-9H-purin-9-yl}ethyl)piperidin-1-yl]-2-hydroxypropan-1-one (MPC-3100), a purine-based Hsp90 inhibitor” (J Med Chem, 2012)

Key:
[1] = Cmax in Swiss nude mouse at 100 mg/kg, po by LC-ESI-MS/MS method; format: ADME, organism-based; set-up: dose 100 mg/kg, route oral; conditions: in vivo
How it was run: (§1)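 Single oral gavage in mice, vehicle 40% Captisol in phosphate buffer. EDTA plasma from cardiac puncture. Acetonitrile precipitation with internal standard, then LC-ESI-MS/MS quantitation against a 10–10 000 ng/mL standard curve. Cmax and AUC by noncompartmental analysis.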

[2] = Oral bioavailability in Swiss nude mouse at 100 mg/kg administered using captisol and phosphate buffer system formulation by LC-ESI-MS/MS method; conditions: in vivo
[3] = Tmax in Swiss nude mouse at 10 mg/kg, po by LC-ESI-MS/MS method; format: ADME, organism-based; set-up: dose 10 mg/kg, route oral; conditions: in vivo
How it was run: (§2)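 Mice dosed by oral gavage, vehicle DMA/PEG300/EtOH/H2O (3/40/12/45, v/v/v/v). Blood drawn by cardiac puncture into EDTA plasma. Three or five animals per time point. Plasma precipitated with acetonitrile plus internal standard. Quantified by LC-ESI-MS/MS against a 10–10 000 ng/mL standard curve with QC samples. Noncompartmental analysis.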

Mus musculus [4] = assay: Inhibition of HSP90 in mouse liver assessed as induction of HSP70 mRNA expression at 100 mg/kg, po after 6 hrs relative to control; format: functional
Heat shock protein HSP90 [5] = target: T1, Heat shock protein HSP90 (Homo sapiens, UniProt P07900+P08238); assay: Inhibition of human HSP90 in HCT116 cells expressing Her2 gene assessed as degradation of Her2 after 4 hrs by luciferase reporter gene assay; format: cell-based; conditions: hct-116
How it was run: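 HCT116 cells stably transfected with Her2 kinase domain (aa 641–975) fused to firefly luciferase. Seeded at 10 000 per well in DMEM with 10% serum and left overnight. Compound added from DMSO (0.4% final) for 4 h. Steady-Glo added at room temperature for 5 min, then luminescence read.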

[6] = AUC in Swiss nude mouse at 100 mg/kg, po by LC-ESI-MS/MS method; format: ADME, organism-based; set-up: dose 100 mg/kg, route oral; conditions: plasma; how it was run: as §1
[7] = AUC in Swiss nude mouse at 10 mg/kg, po by LC-ESI-MS/MS method; format: ADME, organism-based; set-up: dose 10 mg/kg, route oral; conditions: plasma; how it was run: as §2
Mus musculus [8] = assay: Hepatic clearance in Swiss nude mouse at 2.5 mg/kg, iv by LC-ESI-MS/MS method; format: ADME, organism-based, Liver; set-up: dose 2.5 mg/kg, route intravenous; conditions: in vivo
How it was run: (§3)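 Intravenous dose in mice, vehicle DMA/PEG300/EtOH/H2O 3/40/12/45. Sampling at 5, 15, 30, 60, 120, 240, 480 and 720 min, three or five animals per time point. Cardiac-puncture EDTA plasma. Acetonitrile protein precipitation with internal standard, then LC-ESI-MS/MS (10–10 000 ng/mL curve). Parameters by noncompartmental fit.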

[9] = Half life in Swiss nude mouse at 2.5 mg/kg, iv by LC-ESI-MS/MS method; format: ADME, organism-based; set-up: dose 2.5 mg/kg, route intravenous; conditions: in vivo; how it was run: as §3
[10] = Cytotoxicity against human NCI-ADR-RES cells overexpressing P-gp 1 assessed as inhibition of tumor growth incubated for 72 hrs by luminometry; format: functional, cell-based
How it was run: (§4)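 Cells seeded at 5000 per well in DMEM with 10% serum and left overnight. Compound added from DMSO dilutions (0.4% DMSO final) for 72 h. After 5 min at room temperature, ATPLite two-step lysis and substrate added, 5 min incubation, then luminescence read. Values are the mean of at least two experiments.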

[11] = (§5) Metabolic stability in human liver microsomes assessed as percent of residual drug in presence of NADPH incubated for 40 mins by LC-ESI-MS/MS method; format: ADME, Microsome; conditions: liver microsomes, read-out: Stability
How it was run: (§6)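 Test article incubated in duplicate with human liver microsomes (0.5 mg/mL protein) in 100 mM potassium phosphate pH 7.4. Started with 1 mM NADPH. Stopped with acetonitrile at 0, 10, 20 and 40 min. LC-MS/MS peak area at 40 min reported as percent of 0 min. No-NADPH control incubated for 40 min.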

[12] = Oral bioavailability in Swiss nude mouse at 10 mg/kg by LC-ESI-MS/MS method; format: ADME, organism-based; conditions: in vivo; how it was run: as §2
[13] = Volume of distribution in Swiss nude mouse at 2.5 mg/kg, iv by LC-ESI-MS/MS method; format: ADME, organism-based; set-up: dose 2.5 mg/kg, route intravenous; conditions: in vivo; how it was run: as §3
[14] = Cmax in Swiss nude mouse at 10 mg/kg, po by LC-ESI-MS/MS method; format: ADME, organism-based; set-up: dose 10 mg/kg, route oral; conditions: in vivo; how it was run: as §2
[15] = AUC in Swiss nude mouse at 2.5 mg/kg, iv by LC-ESI-MS/MS method; format: ADME, organism-based; set-up: dose 2.5 mg/kg, route intravenous; conditions: plasma; how it was run: as §3
HCT-116 [16] = assay: Cytotoxicity against human HCT116 cells assessed as inhibition of tumor growth incubated for 72 hrs by luminometry; format: functional, cell-based; conditions: HCT-116, 72 h; how it was run: as §4
Heat shock protein HSP90 [17] = target: T1, Heat shock protein HSP90; assay: Inhibition of human HSP90 using BODIPY labelled geldanamycin as substrate by fluorescence polarization assay; format: protein assay
Liver microsomes = assay: as §5; format: ADME, Microsome; conditions: microsomes, 40 min; how it was run: as §6
[18] = Solubility of compound in phosphate buffer at pH 7.4; format: physicochemical
HCT-116 [19] = assay: Ratio of IC50 for human NCI-ADR-RES cells overexpressing P-gp1 to IC50 for human HCT116 cells; format: functional
[20] = Lipophilicity, log P of the compound; format: physicochemical; conditions: octanol/water

| SMILES | Cmax [1] [ng/mL] | bioavailability [2] [%] | Tmax [3] [min] | fold change (FC) (Mus musculus [4]) | IC50 (Heat shock protein HSP90 [5]) [nM] | AUC [6] [ng·h/mL] | AUC [7] [ng·h/mL] | CLH (Mus musculus [8]) [mL/min/kg] | half-life [9] [min] | IC50 [10] [nM] | remaining at 40 min [11] [%] | bioavailability [12] [%] | Vd [13] [L/kg] | Cmax [14] [ng/mL] | AUC [15] [ng·h/mL] | IC50 (HCT-116 [16]) [nM] | IC50 (Heat shock protein HSP90 [17]) [nM] | also measured |
| --- | --- | --- | --- | --- | --- | --- | --- | --- | --- | --- | --- | --- | --- | --- | --- | --- | --- | --- |
| C[C@@H](O)C(=O)N1CCC(CCn2c(Sc3cc4c(cc3Br)OCO4)nc3c(N)ncnc32)CC1 | 8400 | > 50 | 15 | 24 | 90 | 50300 | 2410 | 25.22 | 36 | 3300 | 58 | 37 | 1.32 | 1430 | 1650 | 640 | 110 | – |
| Nc1ncnc2c1nc(Sc1cc3c(cc1Br)OCO3)n2CCC1C[C@H]2CC[C@@H](C1)O2 (some centres undefined) | – | – | – | – | – | – | – | – | – | – | – | – | – | – | – | – | – | Stability (Liver microsomes): Unstable |
| Nc1ncnc2c1nc(Sc1cc3c(cc1Br)OCCO3)n2CCC1CCN(C(=O)CO)CC1 | 7530 | > 50 | 15 | 1.7 | 40 | 18200 | 702 | 80.55 | 51 | 10000 | 45 | 34 | 5.93 | 55 | 517 | 820 | 90 | – |
| Nc1ncnc2c1nc(Sc1cc3c(cc1Br)OCO3)n2CCC1CCN(C(=O)CO)CC1 | 7780 | > 50 | 15 | 18 | 60 | 25100 | 1320 | 72.65 | 30 | 2000 | 54 | 57 | 3 | 588 | 574 | 380 | 110 | – |
| Nc1ncnc2c1nc(Sc1cc3c(cc1Br)OCO3)n2CCC(N)C1CC1 (centres undefined) | – | – | – | – | – | – | – | – | – | – | 75 | 0.4 | – | – | – | – | 80 | solubility [18]: > 100 µM |
| Nc1ncnc2c1nc(Sc1cc3c(cc1Br)OCCO3)n2CCC1CCN(C=O)CC1 | 8540 | > 50 | 60 | 2.3 | 49 | 38000 | 1180 | 43.08 | 16.8 | 2100 | 42 | 30 | 1.05 | 312 | 967 | 670 | 60 | – |
| CC(C)N1CCC(CCn2c(Sc3cc4c(cc3Br)OCO4)nc3c(N)ncnc32)CC1 | – | – | – | – | 320 | – | – | – | – | 7250 | – | – | – | – | – | 2580 | 900 | Ratio IC50 (HCT-116 [19]): 2 |
| CN1[C@@H]2CC[C@H]1CC(CCn1c(Sc3cc4c(cc3Br)OCO4)nc3c(N)ncnc31)C2 (some centres undefined) | – | – | – | – | – | – | – | – | – | – | – | – | – | – | – | – | – | Stability (Liver microsomes): Unstable |
| Nc1ncnc2c1nc(Sc1cc3c(cc1Br)OCO3)n2CCC1CCN(C=O)CC1 | 10900 | > 50 | 60 | 47 | 70 | 63900 | 1810 | 31.65 | 30 | 2800 | 17 | 35 | 1.45 | 354 | 1320 | 430 | 150 | logP [20]: 3.42 |
| C[C@H](O)C(=O)N1CCC(CCn2c(Sc3cc4c(cc3Br)OCCO4)nc3c(N)ncnc32)CC1 | 11600 | > 50 | 30 | 3.2 | 74 | 40400 | 1190 | 28.53 | 25.8 | 6500 | 45 | 20 | 1.07 | 564 | 1460 | 470 | 150 | – |
| Nc1ncnc2c1nc(Sc1cc3c(cc1Br)OC(F)(F)O3)n2CCC1CCN(C=O)CC1 | – | – | – | – | – | – | – | – | – | – | 0 | – | – | – | – | – | > 5000 | logP [20]: 4.82 |
| C[C@@H](O)C(=O)N1CCC(CCn2c(Sc3cc4c(cc3Br)OCCO4)nc3c(N)ncnc32)CC1 | 9300 | > 50 | 60 | 3.8 | 69 | 32600 | 1960 | 27.32 | 36 | 9800 | 35 | 32 | 1.35 | 1180 | 1530 | 920 | 110 | – |
